Key:
[1] = test system: primary cultured cortical neurons; assay: CCK-8 assay on neuronal cultures; format: cell-based, mouse; conditions: CCK-8, neuronal cultures treated with different dilutions of the probes for 24 h
[2] = test system: MHC-I molecules in ischemic brain; assay: In vivo and ex vivo NIRF imaging in photothrombotic stroke mice; parameters: species or system mouse
How it was run: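 Photothrombotic stroke in male C57BL/6 mice (6 weeks old), with brains illuminated 15 min and lesions confirmed by T2 MRI at 24 h. Cy5.5-labelled probe or scrambled control probe given i.v. via tail vein (10 nM, 200 μL PBS pH 7.4). Serial brain NIRF imaging 1–24 h (ex 675 nm, em 695 nm long pass). TBR taken as ischemic/contralateral hemisphere. Brain, heart, spleen, liver, kidney and lung then imaged ex vivo; n=6, mean±SEM.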

Substance: K(Cy5.5)ALYNFATM [Cy5.5-H2BP]
- cytotoxicity to neurons [1]: low cytotoxicity
- ex vivo NIRF signal intensity in the kidney ([2]; 24 h after injection of the probe, suggests excretion mainly via the kidney): high signal intensity
- target background ratio (TBR), ischemic/contralateral hemisphere ([2]; 24 h after probe administration, compared with Cy5.5-H2CP probe, n=6 per group): significantly enhanced
- TBR values in brain versus other organs ([2]; ex vivo NIRF images, brain, heart, liver, spleen, lung, kidney, n=6): significantly higher in the brain than in other organs
- time of peak NIRF signal intensity post-injection ([2]; photothrombosis model mice, tail vein injection, 10 nM, 200 μL in PBS pH 7.4): approximately 8 h

Source: article PMC5562219 (Theranostics, 2017)
